GAA850 FXN act: increases GAA850 frataxin promoter reporter activity | HEK293 lucGAA850 FXN promoter luciferase reporter, 24 h; percent of 10 µM SAHA response | activation, % at 6 µM | hit rate 0.56% among 360,000 | AID 540364;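 active = activation above the average of all compounds screened plus 3 SD, cutoff fixed separately per campaign, cut at about 7.5% in these data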
CHOP inhibitor: blocks CHOP induction under ER stress; hit rate 3.8% among 220,000; inhibition, % at 10 µM; CHO-K1 CHOP-promoter luciferase, tunicamycin-induced, 15-18 h; AID 2732;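 active = compounds that reduced the stress-induced luciferase reporter signal by more than about 70% of percent inhibition, limit read from the data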
UPR CHOP act: apoptotic UPR (CHOP) activation | CHO-CHOP luciferase reporter, luminescence; percent of tunicamycin response over DMSO baseline | activation, % at 10 µM | hit rate 0.34% among 330,000 | AID 449763;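 active = at 10 µM dose, activation of 40% or more, normalized to positive control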
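System: CHO-CHOP luciferase reporter cell line; amount: 500 cells/well; buffer or medium: F12 medium containing 10% fetal bovine serum; incubation: 6 h compound exposure at 37 °C after overnight seeding; measured by: luciferase luminescence after 10 min with Steady-Glo reagent; evaluation: % reporter activation, DMSO baseline versus tunicamycin full activation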
UPR XBP1 act: adaptive UPR (XBP1) activation; CHO-XBP1 luciferase reporter, IRE1-XBP1 UPR activation, luminescence; percent of tunicamycin response, DMSO as zero; activation, % at 20 µM; hit rate 0.33% among 330,000; AID 463104;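 active = versus positive control, 20 µM dose yields 30% or more activation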
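Signal: luciferase luminescence; Assay system: CHO-XBP1 luciferase reporter cells; Amount: one thousand reporter cells per well; Dosing: 20 µM single concentration, DMSO 1%; Benchmarks: high control tunicamycin 10 µg/mL final, low control DMSO vehicle only; Schedule: 6 h compound exposure at 37 °C, 5% CO2; Evaluation: percent activation relative to tunicamycin reference.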
UPR XBP1 confirm: adaptive UPR (XBP1) activation, confirmed | shares compounds with UPR XBP1 act | CHO-XBP1 IRE1-XBP1 luciferase reporter, luminescence | activation, % at 20 µM | hit rate 63% among 1,000 | AID 485299;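 active = reporter signal at least 30% of the positive control's activation in two or more of four replicate wells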
Each line names hits and unclear results; the compound was inactive in the other large screens (follow-up assays come after a bar, where shown). This is one part of a sample in which hits are shown more often than they occur.

Cc1nc(Nc2nc(-c3ccccc3)cc(=O)[nH]2)nc2ccccc12	UPR XBP1 act 84 (no result: CHOP inhibitor) | UPR XBP1 confirm 132
CCCNC(=O)C1(C)CCN(Cc2noc(-c3ccccc3OC)n2)C1 (configuration not stated)	none (no result: CHOP inhibitor, UPR CHOP act, UPR XBP1 act)
Oc1[nH]c2ccccc2c1N=Nc1nc(Nc2ccccc2)nc(N2CCOCC2)n1	UPR XBP1 act 86.0 | UPR XBP1 confirm inactive
COCc1cc(=O)[nH]c(/N=C(\N)Nc2cccc(C)c2)n1	none
Cc1c(-c2ccc(/C=N/NC(=O)C(=O)Nc3ccccc3F)o2)cccc1[N+](=O)[O-]	UPR XBP1 act 73 | UPR XBP1 confirm inactive
COc1ccc(C(C)(O)c2nc(-c3ccncc3)cs2)cc1 (configuration not stated)	none (no result: CHOP inhibitor, UPR CHOP act, UPR XBP1 act)
Cc1nc(N2CCN(C(=O)c3cnccn3)CC2)c2c3c(sc2n1)CC(C(C)(C)C)CC3 (configuration not stated)	UPR XBP1 act 34 (no result: CHOP inhibitor) | UPR XBP1 confirm inactive
CNc1nc(Nc2ccc([N+](=O)[O-])cc2)nc(OCC(F)(F)F)n1	UPR XBP1 act 122 (no result: CHOP inhibitor) | UPR XBP1 confirm inactive
Cc1cccc(NC(=O)c2cc3c(=O)n4ccccc4nc3n(CC(C)C)c2=N)c1	UPR XBP1 act 99 | UPR XBP1 confirm inactive
CCNC(=O)C1CCCN(C(=O)c2cc(C)oc2C)CC1 (configuration not stated)	none (no result: CHOP inhibitor, UPR CHOP act, UPR XBP1 act)
Cc1cccc(C(C#N)c2nc3ccccc3nc2C(F)(F)F)c1 (configuration not stated)	none (no result: CHOP inhibitor)
O=C(COC(=O)c1ccc2[nH]c3c(c2c1)CCCC3)Nc1ccccc1Cl	UPR XBP1 act 52 | UPR XBP1 confirm 66
CCn1c(SCC(=O)N2CCN(c3ccccc3)CC2)nc2c([nH]c3ccccc32)c1=O	UPR XBP1 act 32 (no result: CHOP inhibitor) | UPR XBP1 confirm inactive
Cc1nc(NC(=O)c2cc3c(C)nn(-c4ccccc4)c3s2)sc1C(=O)Nc1ccccc1	UPR XBP1 act 49.1 | UPR XBP1 confirm 54.4
Cc1ccc(NC(=O)CSc2ccccc2NC(=O)c2cccc(Cl)c2)cc1Cl	UPR XBP1 act 35.6 | UPR XBP1 confirm inactive
CC1(C(=O)NS(=O)(=O)c2ccc(F)cc2F)CCN1C(=O)C/C=C/c1ccccc1 (configuration not stated)	none (no result: CHOP inhibitor, UPR CHOP act, UPR XBP1 act)
CC(C)c1ccc(N2C(=O)CC(Sc3ncn[nH]3)C2=O)cc1 (configuration not stated)	none
CCC(C)Nc1nc(N)c([N+](=O)[O-])c(NC2CCCCC2)n1 (configuration not stated)	UPR XBP1 act 35 (no result: CHOP inhibitor) | UPR XBP1 confirm 31
Brc1ccc(C2=Nn3c(nnc3-c3n[nH]c4c3CCC4)SC2)cc1	UPR XBP1 act 36.8 (no result: CHOP inhibitor) | UPR XBP1 confirm 49.4
Cc1c(NC(=O)Cn2[nH]c(=O)c3ccccc3c2=O)c(=O)n(-c2ccccc2)n1C	none
COc1cccc(NC(=O)CSc2nc3c([nH]c4ccccc43)c(=O)n2C)c1	UPR XBP1 act 34.8 | UPR XBP1 confirm inactive
COc1ccc(C(O)c2nc(-c3ccccc3)cs2)cc1 (configuration not stated)	none (no result: CHOP inhibitor, UPR CHOP act, UPR XBP1 act)
COc1cc2c(cc1OC)[C@@H](NC(=O)c1ccc(C(F)(F)F)cc1)[C@H](OCc1ccccc1)C2	UPR XBP1 act 36 (no result: CHOP inhibitor) | UPR XBP1 confirm inactive
c1ccc(-c2ccc(C3=Nn4c(nnc4-c4cc(-c5ccccc5)n[nH]4)SC3)cc2)cc1	UPR XBP1 act 64.1 | UPR XBP1 confirm inactive
O=C(c1ccc(S(=O)(=O)Cc2cc(F)ccc2F)c([N+](=O)[O-])c1)N1CCOCC1	none (no result: CHOP inhibitor, UPR CHOP act, UPR XBP1 act)
CCOC(CCc1c(C)nc(NC(C)=O)[nH]c1=O)OCC	none (no result: UPR CHOP act, UPR XBP1 act)
COc1ccc(N=Nc2cc(-c3ccccc3)ccc2O)cc1	none (no result: CHOP inhibitor)
CCC(C)n1c(=O)c(C(=O)Nc2ccccc2S(N)(=O)=O)c(O)c2ccccc21 (configuration not stated)	none
COc1ccc(C(CCNC(C)c2ccccc2)c2ccc(F)cc2)cc1 (configuration not stated)	UPR XBP1 act 46 | UPR XBP1 confirm 63
COc1ccc(-c2csc(C3=C(O)CN(Cc4ccc(Cl)cc4)C3=N)n2)cc1OC	UPR XBP1 act 43 | UPR XBP1 confirm 134
CCC(=O)NC(c1cccs1)c1cc(Cl)c2cccnc2c1O (configuration not stated)	none
CCN(CC)CCOC(=O)c1ccc(N/C=C(/C#N)c2nc(-c3ccc(OC)c(OC)c3)cs2)cc1	none
COc1ccc(-c2cc(C(=O)OCC(=O)NC3CC3)c3ccccc3n2)cc1OC	none (no result: CHOP inhibitor)
O=C(NCC1CCCCC1)c1cc(-c2cc(F)ccc2OCC2CCCO2)n[nH]1 (configuration not stated)	none (no result: CHOP inhibitor, UPR CHOP act, UPR XBP1 act)
CCc1nc2ccc(C(=O)Nc3cccc(NS(C)(=O)=O)c3)cn2c1N(CCC(C)C)CCN(C)C	none (no result: CHOP inhibitor, UPR CHOP act, UPR XBP1 act)
C[C@H]1CCCCO[C@H](CN(C)Cc2ccc(C(=O)O)cc2)[C@@H](C)CN([C@@H](C)CO)C(=O)c2cc(NS(=O)(=O)c3cn(C)cn3)ccc2O1	none (no result: CHOP inhibitor, UPR CHOP act, UPR XBP1 act)
Cc1ccc(-c2csc(/C(C#N)=C/Nc3ccc4c(c3)OCCO4)n2)cc1	UPR XBP1 act 32.8 | UPR XBP1 confirm inactive
CCCNC(=O)/C(C#N)=C1\N=C(NC(=O)c2cccs2)c2ccccc21	UPR XBP1 act 44.8 (no result: CHOP inhibitor) | UPR XBP1 confirm 65.6
COc1cc(CNCCO)cc(Cl)c1OCc1ccc(Cl)cc1Cl	CHOP inhibitor 95, UPR XBP1 act 63 | UPR XBP1 confirm 134
COc1ccccc1NC(=O)Cc1nc(=O)[nH]c(=O)[nH]1	none (no result: CHOP inhibitor, UPR CHOP act, UPR XBP1 act)
COC(=O)[C@H]1C[C@@]2(O)CN(S(=O)(=O)c3ccc(C)cc3)C[C@@]2(OC(=O)NCc2ccco2)C[C@H]1C(=O)OC	none (no result: CHOP inhibitor, UPR CHOP act, UPR XBP1 act)
O=c1[nH]c(=O)n(Cc2ccco2)c2c1C(C(F)(F)F)(C(F)(F)F)N=C(CCC1CCCCC1)N2	UPR XBP1 act 42.8 | UPR XBP1 confirm inactive
COc1ccc(/C=N/Nc2nnc(-c3ccccc3)c(=O)[nH]2)cc1	UPR XBP1 act 49 | UPR XBP1 confirm 73
COc1ccc(C(=O)/C=C/c2cccs2)c(OC(=O)c2cccc([N+](=O)[O-])c2)c1	UPR XBP1 act 42 | UPR XBP1 confirm 56
Cc1ccc(S(=O)(=O)c2c(C)nn(C(C)(C)C)c2OC(=O)c2ccco2)cc1	none
COc1cc(C(=O)Nc2cc(-c3nc4cc(C)ccc4o3)ccc2C)cc(OC)c1OC	UPR XBP1 act 131 | UPR XBP1 confirm 96
CC1=CC(C)(C)N2C(=O)C(=O)c3cc(OC(=O)c4ccco4)cc1c32	UPR XBP1 act 40.8 | UPR XBP1 confirm 57.2
COc1ccc(Br)cc1-c1nc2c(c(=O)[nH]c(=O)n2Cc2ccccc2)n1C	UPR XBP1 act 50 (no result: CHOP inhibitor) | UPR XBP1 confirm 65
O=C(N/N=C/c1cccc(F)c1)NC1CCCCC1	none
COc1ccc(OC)c(NC(=O)C2(C)CCN2Cc2ccsc2)c1 (configuration not stated)	none (no result: CHOP inhibitor, UPR CHOP act, UPR XBP1 act)
CC(C)(C)C1CCc2sc(-c3nnc(CCl)o3)cc2C1 (configuration not stated)	UPR XBP1 act 44 | UPR XBP1 confirm inactive
CC(=O)Nc1cccc(-c2ccnc3c2CC(C(=O)NCc2cccs2)O3)c1 (configuration not stated)	none (no result: CHOP inhibitor, UPR CHOP act, UPR XBP1 act)
CC(NCC(O)COCCC12CC3CC(CC(C3)C1)C2)c1ccccc1 (configuration not stated)	UPR XBP1 act 50.5 | UPR XBP1 confirm 50.6

Screening results (PubChem BioAssay)
